ChEMBL document CHEMBL1955767, “Synthesis and biological evaluation of piperidine-substituted triazine derivatives as HIV-1 non-nucleoside reverse transcriptase inhibitors” (Eur J Med Chem, 2012)
Structures can show the parent of a compound that is named as a salt. The source made the active and inactive calls. The rule behind the calls is not given here.

What was measured:
[1] = test system: Human immunodeficiency virus 1; experiment: Antiviral activity against HIV1 expressing reverse transcriptase K103N/Y181C mutant infected in human MT4 cells assessed as protection against virus-induced cytotoxicity after 5 days by MTT assay; type: functional, organism-based; conditions: Human immunodeficiency virus 1, MT4, 120 h
Outline: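 MT-4 cells, in exponential growth, pelleted and resuspended at 6×10^5 cells/mL, then infected or mock-infected. Compound added at start as serial fivefold dilutions in triplicate wells. Viability read by MTT reduction to formazan at 540 and 690 nm after 5 days.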

[2] = biological target: Human immunodeficiency virus type 1 reverse transcriptase (Human immunodeficiency virus 1, UniProt Q72547); experiment: Inhibition of HIV1 reverse transcriptase assessed as incorporation of biotin-dUTP into poly(rA)-oligo(dT)
Outline: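 ELISA-format RT kit with a poly(rA)-oligo(dT) homopolymer template/primer bound to the plate. Wild-type HIV-1 RT activity measured as biotin-dUTP incorporation into the template.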

[3] = Cytotoxicity against human MT4 cells after 5 days by MTT assay; type: cell-based
Outline: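 Mock-infected MT-4 cells (6×10^5 cells/mL) received serial fivefold compound dilutions in triplicate, run in parallel with the infected series. After 5 days, viability measured by MTT formazan absorbance at 540 and 690 nm, using the median OD of three wells.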

[4] = test system: Human immunodeficiency virus 1; experiment: Antiviral activity against HIV1 3B infected in human MT4 cells assessed as protection against virus-induced cytotoxicity after 5 days by MTT assay; type: functional, organism-based; conditions: Human immunodeficiency virus 1, 3B, MT4, 120 h
Outline: (§1)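 MT-4 cells (6×10^5 cells/mL) infected with HIV-1 IIIB or HIV-2 ROD at 100–300 CCID50. Compounds added at 10× stock as serial fivefold dilutions in triplicate, with untreated infected and mock-infected controls run alongside. Viability read by MTT reduction at 540 and 690 nm 5 days post-infection, using the median OD of three wells.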

[5] = Selectivity index, ratio of CC50 for human MT4 cells to EC50 for HIV1 3B; type: toxicity, cell-based; conditions: read-out: Ratio CC50/EC50
Outline: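 Ratio CC50/EC50, both taken from the same 5-day MTT run in MT-4 cells. CC50 is from mock-infected wells.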

[6] = test system: Human immunodeficiency virus 2; experiment: Antiviral activity against HIV2 ROD infected in human MT4 cells assessed as inhibition of viral replication; type: functional, organism-based; conditions: ISOLATE ROD; outline: as §1

Structure (SMILES)	EC50 [1]	IC50 [2]	CC50 at 120 h [3]	EC50 [4]	selectivity ratio [5]	Activity [6]
CNc1nc(Nc2c(C)cc(C)cc2C)nc(NC2CCN(Cc3cccc(C#N)c3)CC2)n1	4.6 µM	1.97 µM	23 µM	0.007 µM	3240	inactive
CNc1nc(Nc2c(C)cc(C)cc2C)nc(NC2CCN(C(=O)c3ccc([N+](=O)[O-])cc3)CC2)n1	> 33.2 µM	–	33.2 µM	1.79 µM	18	inactive
CNc1nc(Nc2c(C)cc(C)cc2C)nc(NC2CCN(Cc3ccc(OC)cc3)CC2)n1	5.8 µM	–	22.1 µM	0.0095 µM	2310	inactive
COc1nc(Nc2c(C)cc(C)cc2C)nc(NC2CCN(Cc3ccc([N+](=O)[O-])cc3)CC2)n1	≥ 6.1 µM	–	15.4 µM	0.0094 µM	1640	inactive
COc1nc(Nc2c(C)cc(C)cc2C)nc(NC2CCN(Cc3ccccc3)CC2)n1	4.8 µM	–	28.6 µM	0.0113 µM	2510	inactive
CNc1nc(Nc2c(C)cc(C)cc2C)nc(NC2CCN(C(=O)c3ccc(C(=O)O)cc3)CC2)n1	> 255 µM	–	≥ 255 µM	≥ 127 µM	≥ 2	inactive
COc1nc(Nc2c(C)cc(C)cc2C)nc(NC2CCN(Cc3cccc(C#N)c3)CC2)n1	4.6 µM	–	23.5 µM	0.0098 µM	2380	inactive
CC(C)Nc1cccnc1N1CCN(C(=O)c2cc3cc(NS(C)(=O)=O)ccc3[nH]2)CC1 [DELAVIRDINE MESYLATE]	> 36.2 µM	–	> 36.2 µM	0.0326 µM	> 1100	–
COc1nc(Nc2c(C)cc(C)cc2C)nc(NC2CCN(C(=O)c3ccc(C(=O)O)cc3)CC2)n1	> 149 µM	–	≥ 149 µM	36.2 µM	≥ 4	inactive
COc1ccc(CN2CCC(Nc3nc(Nc4c(C)cc(C)cc4C)nc(OC)n3)CC2)cc1	7.4 µM	–	19.8 µM	0.0097 µM	2040	inactive
O=C1Nc2ccc(Cl)cc2[C@@](C#CC2CC2)(C(F)(F)F)O1 [EFAVIRENZ]	0.57 µM	–	> 6.3 µM	–	> 1190	–
COc1nc(Nc2c(C)cc(C)cc2C)nc(NC2CCN(Cc3ccccc3C#N)CC2)n1	6.7 µM	–	28 µM	0.0192 µM	1460	inactive
Cc1ccnc2c1NC(=O)c1cccnc1N2C1CC1 [NEVIRAPINE]	11.2 µM	–	> 15 µM	0.0901 µM	–	–
COc1nc(Nc2c(C)cc(C)cc2C)nc(NC2CCN(C(=O)c3ccc(O)cc3)CC2)n1	> 121 µM	–	121 µM	1.66 µM	73	inactive
CNc1nc(Nc2c(C)cc(C)cc2C)nc(NC2CCN(Cc3ccccc3)CC2)n1	5 µM	2.46 µM	28.4 µM	0.0088 µM	3190	inactive
CNc1nc(Nc2c(C)cc(C)cc2C)nc(NC2CCN(Cc3ccc(F)cc3)CC2)n1	4.9 µM	–	25.6 µM	0.0102 µM	2880	inactive
Nc1ccn([C@H]2CC[C@@H](CO)O2)c(=O)n1 [ZALCITABINE]	–	–	> 94.7 µM	1.04 µM	> 93	–
CNc1nc(Nc2c(C)cc(C)cc2C)nc(NC2CCN(Cc3ccc(C#N)cc3)CC2)n1	1.3 µM	–	10 µM	0.0085 µM	1190	inactive
CNc1nc(Nc2c(C)cc(C)cc2C)nc(NC2CCN(Cc3ccccc3C#N)CC2)n1	4.6 µM	–	24.7 µM	0.0099 µM	2500	inactive
COc1nc(Nc2c(C)cc(C)cc2C)nc(NC2CCN(Cc3ccc(F)cc3)CC2)n1	6.5 µM	–	24.7 µM	0.0115 µM	2140	inactive
COc1nc(Nc2c(C)cc(C)cc2C)nc(NC2CCN(C(=O)c3ccccc3)CC2)n1	> 28.8 µM	–	28.8 µM	1.79 µM	16	inactive
CNc1nc(Nc2c(C)cc(C)cc2C)nc(NC2CCN(C(=O)c3ccccc3)CC2)n1	> 30.9 µM	–	30.9 µM	0.224 µM	132	inactive
CNc1nc(Nc2c(C)cc(C)cc2C)nc(NC2CCN(Cc3ccc([N+](=O)[O-])cc3)CC2)n1	≥ 2.6 µM	–	10.2 µM	0.0082 µM	1230	inactive
COc1nc(Nc2c(C)cc(C)cc2C)nc(NC2CCN(Cc3ccc(C#N)cc3)CC2)n1	1.6 µM	1.77 µM	14.6 µM	0.0092 µM	1600	inactive
CNc1nc(Nc2c(C)cc(C)cc2C)nc(NC2CCN(C(=O)c3ccc(O)cc3)CC2)n1	> 55.4 µM	–	55.4 µM	0.932 µM	60	inactive
Cc1cn([C@H]2C[C@H](N=[N+]=[N-])[C@@H](CO)O2)c(=O)[nH]c1=O [ZIDOVUDINE]	0.0086 µM	–	250 µM	0.0206 µM	12200	–
Cc1cc(C#N)cc(C)c1Oc1nc(Nc2ccc(C#N)cc2)nc(N)c1Br [ETRAVIRINE]	0.026 µM	–	> 4.6 µM	–	–	–
COc1nc(Nc2c(C)cc(C)cc2C)nc(NC2CCN(C(=O)c3ccc([N+](=O)[O-])cc3)CC2)n1	> 25.2 µM	–	≥ 25.2 µM	4.37 µM	≥ 6	inactive
